Assay type in all cases: functional
Holding throughout (conditions): route intraperitoneal

Assay [1] concerns Mus musculus. In words: Muscle relaxant activity in albino mouse at 3 mg/kg, ip after 90 mins by traction test. The arrangement: scale not given: the % may be the effect or the level left. In a few lines: (§1)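 Traction test in male albino mice (20–25 g), five per group, given drug ip in DMSO. Success required touching the wire with at least one hind paw within 5 s; otherwise scored as failure. Mice were tested 30, 45, 60 and 90 min after dosing, immediately before the rotarod. Results are % successful, mean ± SEM.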

In assay [2] the test system is Mus musculus. Nature of the assay: Decrease in cognitive impairment in albino mouse assessed as retention latency at 3 mg/kg, ip after 90 mins by passive avoidance reflex test. Summed up: (§2)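 Passive avoidance in male albino mice (20–25 g), five per group, housed singly from the day before training. Drug in DMSO was given ip 30, 45, 60 or 90 min before the training trial. Mice were put in the light side of a two-compartment apparatus and the door to the dark side was opened. The retention test next day used the shock generator off. Latency reported as mean ± SEM.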

In assay [3] the test system is Mus musculus. In words: Neuropharmacological effect in albino mouse assessed as spontaneous locomotor activity at 3 mg/kg, ip after 45 mins. Summed up: (§3)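 Male albino mice (20–25 g), five per group, got ip drug in DMSO or DMSO vehicle and went back to their home cages. After 30, 45, 60 or 90 min each was placed alone in a Plexiglas box and spontaneous locomotor activity was recorded. Tests were run in the morning. Values are mean ± SEM.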

The subject of assay [4] is Mus musculus. Nature of the assay: Decrease in cognitive impairment in albino mouse assessed as retention latency at 3 mg/kg, ip after 60 mins by passive avoidance reflex test. In a few lines: as §2
Assay [5] concerns Mus musculus. In words: Decrease in cognitive impairment in albino mouse assessed as retention latency at 3 mg/kg, ip after 45 mins by passive avoidance reflex test. Summed up: as §2
The test system of assay [6] is Mus musculus. In words: Neuropharmacological effect in albino mouse assessed as spontaneous locomotor activity at 3 mg/kg, ip after 60 mins. Summed up: as §3
The subject of assay [7] is Mus musculus. In words: Decrease in cognitive impairment in albino mouse assessed as retention latency at 3 mg/kg, ip after 30 mins by passive avoidance reflex test. In a few lines:
as §2

The test system of assay [8] is Mus musculus. In words: Neuropharmacological effect in albino mouse assessed as endurance time at 3 mg/kg, ip after 90 mins by rotarod test. In a few lines:
(§4)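 For the rotarod, the cylinder was 6 cm diameter, 30 cm high and turned at 12 rpm. Male albino mice were trained the day before to stay on for 300 s, and those not reaching this were excluded. Endurance time (max 300 s) was measured 30, 45, 60 and 90 min after ip drug in DMSO or vehicle. Five mice per group; mean ± SEM.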
A general note: The rotarod test checks motor coordination on a turning rod.

Assay [9] concerns Mus musculus. In words: Neuropharmacological effect in albino mouse assessed as spontaneous locomotor activity at 3 mg/kg, ip after 90 mins. Summed up:
as §3

Assay [10] relates to Mus musculus. In words: Neuropharmacological effect in albino mouse assessed as endurance time at 3 mg/kg, ip after 30 mins by rotarod test. Summed up: as §4
Assay [11] relates to Mus musculus. Nature of the assay: Neuropharmacological effect in albino mouse assessed as duration of loss of righting reflex at 3 mg/kg, ip. In a few lines: (§5)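 Male albino mice (20–25 g), five per group, injected ip (drug in DMSO). Loss of righting reflex was inability to right within 30 s, after which mice were laid supine in a 90° trough. Return was righting twice within 1 min. Onset was recorded, and duration was the time from loss to return. Values are mean ± SEM.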

In assay [12] the test system is Mus musculus. Nature of the assay: Muscle relaxant activity in albino mouse at 3 mg/kg, ip after 45 mins by traction test. The arrangement: scale not given: the % may be the effect or the level left. Summed up:
as §1

The test system of assay [13] is Mus musculus. Nature of the assay: Neuropharmacological effect in albino mouse assessed as endurance time at 3 mg/kg, ip after 60 mins by rotarod test. In a few lines: as §4
Assay [14] has as its system Mus musculus. In words: Analgesic activity in albino mouse assessed as retention latency at 3 mg/kg, ip after 60 mins by hot plate test. Summed up: (§6)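 Male albino mice (20–25 g), five per group, given drug in DMSO ip; vehicle controls got DMSO alone. Mice were placed in a glass cylinder on a 54 °C metal plate. Latency to hind-paw lick or jump was recorded, with a 30 s cut-off. Testing was 30, 45, 60 and 90 min post-injection. Values are mean ± SEM.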
(Thermal pain tests record how soon the animal reacts.)

Assay [15] relates to Mus musculus. Nature of the assay: Neuropharmacological effect in albino mouse assessed as onset of loss of righting reflex at 3 mg/kg, ip. Summed up: as §5
For assay [16], the system named is Mus musculus. Nature of the assay: Analgesic activity in albino mouse assessed as retention latency at 3 mg/kg, ip after 45 mins by hot plate test. In a few lines:
as §6

The subject of assay [17] is Mus musculus. In words: Analgesic activity in albino mouse assessed as retention latency at 3 mg/kg, ip after 90 mins by hot plate test. Summed up: as §6
The subject of assay [18] is Mus musculus. In words: Muscle relaxant activity in albino mouse at 3 mg/kg, ip after 30 mins by traction test. The arrangement: scale not given: the % may be the effect or the level left. In a few lines:
as §1

The subject of assay [19] is Mus musculus. In words: Neuropharmacological effect in albino mouse assessed as spontaneous locomotor activity at 3 mg/kg, ip after 30 mins. Summed up: as §3
In assay [20] the test system is Mus musculus. Nature of the assay: Analgesic activity in albino mouse assessed as retention latency at 3 mg/kg, ip after 30 mins by hot plate test. Summed up: as §6
The test system of assay [21] is Mus musculus. Nature of the assay: Muscle relaxant activity in albino mouse at 3 mg/kg, ip after 60 mins by traction test. The arrangement: scale not given: the % may be the effect or the level left. Summed up:
as §1

Assay [22] has as its system Mus musculus. Nature of the assay: Neuropharmacological effect in albino mouse assessed as endurance time at 3 mg/kg, ip after 45 mins by rotarod test. In a few lines:
as §4

For `CCCCCCCC/C=C/CCCCCCCC1=NCC(c2ccc(Cl)cc2)CC(=O)O1` (stereo unspecified), the Activity in the assay with Mus musculus [1] is 31%; in the assay on Mus musculus [2] it was 68.44 s; in the assay with Mus musculus [3], 9.33 m; in the assay with Mus musculus [4], 75.44 s; with Mus musculus [5] it was 110.36 s; in the assay on Mus musculus [6] it was 10.61 m. In addition, the Activity is given as 146.23 s in the assay on Mus musculus [7]; 128 s in the assay on Mus musculus [8]; 9.25 m in the assay with Mus musculus [9]; 198 s in the assay on Mus musculus [10]; 93.37 min with Mus musculus [11]; 35% with Mus musculus [12]. In addition, the Activity is on record as 155 s with Mus musculus [13]; 23.61 s in the assay with Mus musculus [14]; 38.65 min in the assay with Mus musculus [15]; 15.77 s in the assay on Mus musculus [16]; 28.43 s in the assay with Mus musculus [17]; 35% in the assay on Mus musculus [18]. The Activity is 11.45 m in the assay on Mus musculus [19], 9.34 s in the assay on Mus musculus [20], 33% in the assay with Mus musculus [21] and 175 s in the assay with Mus musculus [22].
On to `NCC(CC(=O)O)c1ccc(Cl)cc1` (stereo unspecified) [BACLOFEN], for which the Activity is reported as 53% in the assay with Mus musculus [1]; 128.56 s with Mus musculus [2]; 28.48 m in the assay with Mus musculus [3]; 121.44 s in the assay on Mus musculus [4]; 121.46 s with Mus musculus [5]; 30.76 m in the assay on Mus musculus [6]. The Activity amounted to 125.34 s with Mus musculus [7]; 254 s with Mus musculus [8]; 35.64 m with Mus musculus [9]; 214 s with Mus musculus [10]; 35.23 min in the assay with Mus musculus [11]; 52% in the assay with Mus musculus [12]. For the same molecule, the Activity in the assay on Mus musculus [13] is on record as 234 s; in the assay with Mus musculus [14], 14.36 s; in the assay with Mus musculus [15], 20.24 min; with Mus musculus [16] it was 15.35 s; with Mus musculus [17], 14.22 s; in the assay on Mus musculus [18], 50%. Moreover, the Activity was found to be 30.21 m in the assay on Mus musculus [19], 13.42 s with Mus musculus [20], 53% in the assay on Mus musculus [21] and 225 s with Mus musculus [22].
Regarding `CCCCCCCCCCCCCC1=NCC(c2ccc(Cl)cc2)CC(=O)O1` (stereo unspecified), the Activity in the assay on Mus musculus [1] came out at 35%; in the assay on Mus musculus [2], 67.56 s; with Mus musculus [3], 13.73 m; in the assay with Mus musculus [4] it was 82.36 s; in the assay on Mus musculus [5], 109.34 s; in the assay on Mus musculus [6], 14.76 m. Also, the Activity was found to be 147.24 s with Mus musculus [7]; 133 s with Mus musculus [8]; 13.11 m in the assay with Mus musculus [9]; 219 s in the assay with Mus musculus [10]; 75.93 min with Mus musculus [11]; 40% in the assay with Mus musculus [12]. Besides, the Activity in the assay on Mus musculus [13] is given as 169 s; with Mus musculus [14], 18.45 s; in the assay on Mus musculus [15], 32.16 min; in the assay on Mus musculus [16] it was 15.32 s; with Mus musculus [17] it was 26.13 s; in the assay with Mus musculus [18], 40%. The Activity is recorded as 15.24 m in the assay on Mus musculus [19], 8.33 s with Mus musculus [20], 35% in the assay on Mus musculus [21] and 174 s with Mus musculus [22].

For the origin of these results see ChEMBL document CHEMBL1139401, “5-(4-Chlorophenyl)-5,6-dihydro-1,3-oxazepin-7(4H)-one derivatives as lipophilic cyclic analogues of baclofen: design, synthesis, and neuropharmacological evaluation” (2008).
